Converted amounts (≈) assume the structure as drawn. The source made the active and inactive calls. The rule behind the calls is not given here.
Key:
Escherichia coli = experiment: Antimicrobial activity against Escherichia coli ATCC 25922 after 24 hrs by agar well diffusion method; type: functional
Method in brief: (§1)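 Agar well diffusion: stationary-phase culture suspended in saline at approx. 10^5 cfu/mL, 200 µL spread on Mueller-Hinton agar (bacteria) or Sabouraud agar (yeast, fungi). Test samples at 50 µg/50 µL added to wells. Incubated 24 h (bacteria, yeast) or 48 h (fungi). Read-out is inhibition zone diameter.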

Staphylococcus aureus = experiment: Antimicrobial activity against Staphylococcus aureus ATCC 25923 after 24 hrs by agar well diffusion method; type: functional, organism-based; method in brief: as §1
Candida albicans [1] = experiment: Antimicrobial activity against Candida albicans ATCC 24433 after 24 hrs using sabouraud liquid medium; type: functional
Method in brief: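 Broth MIC in duplicate in Sabouraud liquid medium. Samples made up at 1 mg/mL in DMSO, then serially diluted over 100-0.1 µg/mL. Inoculum is stationary-phase culture at 10^5 cfu/mL. Incubated 37 °C for 24 h. MIC taken as the lowest concentration preventing any visible growth.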

Aspergillus niger = experiment: Antimicrobial activity against Aspergillus niger after 48 hrs by agar well diffusion method; type: functional, organism-based; method in brief: as §1
Candida albicans [2] = experiment: Antimicrobial activity against Candida albicans ATCC 24433 after 24 hrs by agar well diffusion method; type: functional; method in brief: as §1
Bacillus subtilis = experiment: Antimicrobial activity against Bacillus subtilis IP 5832 after 24 hrs by agar well diffusion method; type: functional; method in brief: as §1

Row | Molecule | inhibition zone (IZ) (Escherichia coli) [mm] | Activity (Staphylococcus aureus) | MIC (Candida albicans [1]; ATCC 24433, 24 h) [µg/mL] | Activity (Aspergillus niger) | inhibition zone (IZ) (Candida albicans [2]) [mm] | inhibition zone (IZ) (Bacillus subtilis) [mm] | MIC (Candida albicans [1]) [µg/mL]
1 | O=c1cc(-c2ccc(O)cc2)oc2cc(O)cc(O)c12 [APIGENIN] | 6 | inactive | 3 (≈ 11.1 µM) | inactive | 10 | 6 | 
2 | O=c1cc(-c2ccc(O)cc2)oc2cc(O[C@@H]3O[C@H](CO)[C@@H](O)[C@H](O)[C@H]3O)cc(O)c12 [APIGETRIN] |  | inactive |  | inactive |  | 6 | 
3 | COc1ccc(-c2oc3cc(O)c(OC)c(O)c3c(=O)c2OC)cc1O [CENTAUREIDIN] |  | inactive | 3 (≈ 8.33 µM) | inactive | 11 | 6 | 
4 | COc1ccc(-c2oc3cc(O)c(OC)c(O)c3c(=O)c2OC)cc1 [SANTIN] | 6 | inactive | 3 (≈ 8.71 µM) | inactive | 8 | 6 | 
5 | NYSTATIN |  |  |  |  |  |  | 3.12

Reference: ChEMBL document CHEMBL1158681, “Flavones and sesquiterpene lactones from Achillea atrata subsp. multifida: antimicrobial activity” (1999)
